The values below come from publication PMC5189718 (Journal of the American Chemical Society, 2016).

Assay [1] addresses T1, hKOR (Homo sapiens, UniProt P41145). The experiment in a line: G protein BRET functional assay at hKOR. The format is cell-based. The note with it: for IC50: read-out: IC50 ± SEM (antagonist activity), inhibition of a reference agonist (U-50,488); for agonist activity: concentrations up to 100 µM. In short, it runs like this: (§1)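 HEK cells expressing the human receptor, co-transfected with Gα fused to an RLuc8 donor and Gγ fused to an mVenus acceptor. Receptor activation separates the G protein subunits, so the BRET signal falls. Agonist mode gives EC50 and Emax. Antagonist mode gives IC50 for inhibition of a reference agonist, and pA2 from Schild analysis. Values are mean ± SEM, n ≥ 3.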
A general note: Bioluminescence resonance energy transfer reports proximity on the nanometre scale.

For assay [2], the target named is T2, hDOR (Homo sapiens, UniProt P41143). The experiment in a line: G protein BRET functional assay at hDOR. The format is cell-based. As to conditions: for IC50: read-out: IC50 ± SEM (antagonist activity), inhibition of a reference agonist; for agonist activity: concentrations up to 100 µM. Summed up: as §1
T2 sequence (P41143 whole entry): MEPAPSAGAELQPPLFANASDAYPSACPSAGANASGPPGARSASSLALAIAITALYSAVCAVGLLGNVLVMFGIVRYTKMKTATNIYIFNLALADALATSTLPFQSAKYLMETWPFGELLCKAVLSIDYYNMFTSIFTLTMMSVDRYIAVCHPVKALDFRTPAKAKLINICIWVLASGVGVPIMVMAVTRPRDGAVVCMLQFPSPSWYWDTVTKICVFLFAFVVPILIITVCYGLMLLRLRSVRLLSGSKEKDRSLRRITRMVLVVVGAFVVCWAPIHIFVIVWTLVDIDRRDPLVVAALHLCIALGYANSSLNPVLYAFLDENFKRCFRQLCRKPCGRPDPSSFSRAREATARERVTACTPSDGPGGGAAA
Assay [3] concerns the target T1, hKOR. The experiment in a line: Radioligand binding at hKOR. As to conditions: read-out: Ki ± SEM, n ≥ 3.
The target of assay [4] is T2, hDOR. The experiment in a line: Radioligand binding at hDOR. As to conditions: read-out: Ki ± SEM, n ≥ 3.
Assay [5] deals with rodent opioid receptors. Put plainly: G protein BRET functional assays using rodent opioid receptors. The format is cell-based. As to conditions: rodent receptors (mouse or rat).
The target of assay [6] is human mu-opioid receptor (hMOR) (Homo sapiens, UniProt P35372). The experiment in a line: G protein BRET functional assay at hMOR. The format is cell-based. As to conditions: for maximal efficacy (Emax) relative to DAMGO: G protein BRET, agonist mode; for EC50: read-out: EC50 ± SEM (agonist activity), G protein BRET, HEK cells, mean ± SEM, n ≥ 3.
Sequence of human mu-opioid receptor (hMOR) (P35372 whole entry): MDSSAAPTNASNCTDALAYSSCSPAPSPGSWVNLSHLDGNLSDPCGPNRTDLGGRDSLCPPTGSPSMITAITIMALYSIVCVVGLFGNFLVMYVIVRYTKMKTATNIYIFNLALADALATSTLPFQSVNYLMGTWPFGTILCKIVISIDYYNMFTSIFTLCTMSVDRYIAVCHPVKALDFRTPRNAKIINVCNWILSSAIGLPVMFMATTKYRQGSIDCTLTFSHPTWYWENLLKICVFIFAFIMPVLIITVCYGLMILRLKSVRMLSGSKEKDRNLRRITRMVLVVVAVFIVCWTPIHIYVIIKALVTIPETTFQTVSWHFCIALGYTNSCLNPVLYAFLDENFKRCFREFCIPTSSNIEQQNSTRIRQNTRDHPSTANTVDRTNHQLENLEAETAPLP
Assay [7] has as its target T3, hMOR (Homo sapiens, UniProt P35372). The experiment in a line: Radioligand binding at hMOR. As to conditions: read-out: Ki ± SEM, n ≥ 3.
For assay [8], the target named is mouse MOR (mMOR) (Mus musculus, UniProt P42866). Put plainly: G protein BRET functional assay at mouse MOR. The class given is cell-based.
Sequence of mouse MOR (mMOR) (P42866 whole entry): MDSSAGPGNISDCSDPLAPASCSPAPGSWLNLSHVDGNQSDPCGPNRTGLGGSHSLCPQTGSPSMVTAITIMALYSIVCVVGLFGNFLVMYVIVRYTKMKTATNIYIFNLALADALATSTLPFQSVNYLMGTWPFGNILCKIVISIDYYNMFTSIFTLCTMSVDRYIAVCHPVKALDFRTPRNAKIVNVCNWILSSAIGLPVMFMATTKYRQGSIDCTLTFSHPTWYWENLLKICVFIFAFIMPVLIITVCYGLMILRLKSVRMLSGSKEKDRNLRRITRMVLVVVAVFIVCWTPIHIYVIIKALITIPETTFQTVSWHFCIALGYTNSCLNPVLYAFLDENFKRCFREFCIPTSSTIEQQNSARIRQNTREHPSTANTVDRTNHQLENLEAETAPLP
Assay [9] deals with T3, hMOR. Put plainly: β-arrestin recruitment BRET assay at hMOR. The format is cell-based. As to conditions: β-arrestin-2 BRET, in the presence of GRK2.

Values joined by “and” are separate entries in the source; they are usually repeats but may differ in a detail not shown here. Equal entries are not always repeated. Where only a bound is given, the exact number is not on record here.

T1 sequence (P41145 whole entry, the tested form may be a part): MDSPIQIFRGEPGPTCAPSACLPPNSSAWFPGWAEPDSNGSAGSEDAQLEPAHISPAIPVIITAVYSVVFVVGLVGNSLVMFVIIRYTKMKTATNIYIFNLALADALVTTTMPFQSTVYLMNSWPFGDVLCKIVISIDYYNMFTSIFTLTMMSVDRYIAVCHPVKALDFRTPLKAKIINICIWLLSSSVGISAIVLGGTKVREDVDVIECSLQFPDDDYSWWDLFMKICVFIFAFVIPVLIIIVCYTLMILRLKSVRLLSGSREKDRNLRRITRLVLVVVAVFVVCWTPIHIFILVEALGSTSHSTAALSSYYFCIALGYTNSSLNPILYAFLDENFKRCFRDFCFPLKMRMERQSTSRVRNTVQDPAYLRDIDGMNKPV
T3 sequence (P35372 whole entry): as the sequence (P35372 whole entry) above

What is called IC50 is the concentration needed to halve the response being measured. Usually Ki stands for a measure of affinity in units of concentration, obtained from inhibition or displacement. As for mitragynine, in assay [1] (competitive antagonism), the “pA2 determined from Schild analysis” value is 1.4 ± 0.40 µM and 1.4 µM. Besides, the values for the IC50 in [1] and in assay [2] were 8.5 µM and over 10 µM, respectively. Besides, the “antagonist activity at hDOR” value in [2] is “very low potency”. Further, the Ki was 0.772 ± 0.207 µM in assay [3] and over 10 µM in assay [4]. In assay [5], the “agonist or antagonist activity at rodent opioid receptors” value (shortened to “agonist or antagonist activity”) is “no agonist activity”.

Usually EC50 stands for the midpoint of the concentration-response curve. On to `CO/C=C(/C(=O)OC)[C@@H]1CCN2CCc3c([nH]c4cccc(OC)c34)[C@@H]2C1` [Compound 3, desethylmitragynine], for which, in assay [6], the “maximal efficacy (Emax) relative to DAMGO” value was found to be 59% and the EC50 amounted to 12 ± 7.6 µM.

The term Emax denotes the greatest response seen or fitted, relative to the assay's reference. On to `CCC1CN2CCc3c([nH]c4cccc(OC)c34)C2CC1C(=COC)C(=O)OC` (single isomer, unassigned; (+)) [(+)-mitragynine], for which, in [1] (G protein BRET, agonist mode), the Emax is recorded as 31%.

As to `CC[C@H]1CN2CCc3c([nH]c4cccc(OC)c34)[C@@H]2C[C@@H]1/C(=C\OC)C(=O)OC` [speciogynine], in [1], the agonist activity entry was “no measurable agonist activity” and the half-maximal inhibitory concentration (IC50) was over 10 µM. In assay [2], the agonist activity result is listed as “no measurable agonist activity” and the IC50 was over 10 µM. The Ki in [4] was over 10 µM. In assay [5], the “agonist or antagonist activity” value was “no notable agonist or antagonist activity”.

Consider `CC[C@@H]1CN2CCc3c([nH]c4cccc(OC)c34)[C@H]2C[C@@H]1/C(=C\OC)C(=O)OC` [speciociliatine], for which, in [1], the agonist activity entry is recorded as “no measurable agonist activity” and the IC50 is over 10 µM. Moreover, in assay [2], the agonist activity entry was “no measurable agonist activity” and the IC50 is over 10 µM. Moreover, in [4], the Ki was over 10 µM. In [5], the “agonist or antagonist activity” value was “no notable agonist or antagonist activity”.

As for `C=C[C@H]1CN2CCc3c([nH]c4cccc(OC)c34)[C@@H]2C[C@@H]1/C(=C\OC)C(=O)OC` [paynantheine], the agonist activity result in assay [6] (concentrations up to 100 µM), in [1] and in [2] was “no measurable agonist activity” throughout. In addition, the IC50 in assay [6] (read-out: IC50 ± SEM (antagonist activity), inhibition of a reference agonist, n ≥ 3) came out at 2.2 µM. Further, the Ki in [7] was 0.41 ± 0.152 µM; in assay [4] it was over 10 µM. Moreover, the “agonist or antagonist activity” value in [5] is reported as “no notable agonist or antagonist activity”.

Take `CC[C@@H]1CN2CCc3c([nH]c4cccc(O)c34)[C@@H]2C[C@@H]1/C(=C\OC)C(=O)OC` [Compound 1]: in [6], the “maximal efficacy (Emax) relative to DAMGO” value was 29% and the EC50 is 0.681 ± 0.379 µM.

In the case of `CC[C@@H]1CN2CC[C@@]3(O)C(=Nc4cccc(OC)c43)[C@@H]2C[C@@H]1/C(=C\OC)C(=O)OC` [Compound 7-OH, 7-hydroxymitragynine], in [1] (competitive antagonism), the “pA2 (Schild analysis)” value worked out at 490 ± 131 nM and the “pA2 determined from Schild analysis” value came to 0.49 µM. Besides, in assay [1], the IC50 is 7.9 µM. The IC50 in assay [2] is over 10 µM. Moreover, in [4], the Ki amounted to 0.219 ± 0.041 µM. For the same compound, the “agonist activity at mMOR” value in assay [8] was “retains its agonist activity”. In addition, the β-arrestin recruitment result in [9] was “no measurable β-arrestin binding”.
